Measured values published in ChEMBL document CHEMBL4265984, “Improved potency and reduced toxicity of the antifungal peptoid AEC5 through submonomer modification” (Bioorg Med Chem Lett, 2018).
≈ marks a conversion by molar mass, not a printed value.

Assays:
Cryptococcus neoformans = experiment: Antifungal activity against Cryptococcus neoformans H99S serotype A after 72 hrs by presto blue dye based CLSI method; assay type: functional, Cryptococcus neoformans var. grubii H99S
[1] = Cytotoxicity against human HepG2 cells after 72 hrs by MTT assay; assay type: cell-based; conditions: read-out: TD50
[2] = Selectivity index, ratio of TD50 for human HepG2 cells to MIC>90 for Cryptococcus neoformans H99S serotype A; assay type: toxicity; conditions: read-out: Selectivity Index
Erythrocyte = experiment: Hemolytic activity in human RBC after 1 hr; assay type: ADME, cell-based
Summary of the method: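 Hemolysis of human red blood cells is reported as HC10, the concentration giving 10% hemolysis, in µg/mL.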

[3] = Selectivity index, ratio of HC10 for human RBC to MIC>90 for Cryptococcus neoformans H99S serotype A; assay type: toxicity; conditions: red blood cells, read-out: Selectivity Index
[4] = Cytotoxicity against mouse NIH/3T3 cells after 72 hrs by MTT assay; assay type: cell-based, NIH3T3; conditions: read-out: TD50
[5] = Hemolytic activity in human RBC at 100 ug/ml after 1 hr relative to control; assay type: ADME, cell-based, Erythrocyte; conditions: red blood cells (erythrocytes), read-out: Activity
[6] = Selectivity index, ratio of TD50 for mouse NIH/3T3 cells to MIC>90 for Cryptococcus neoformans H99S serotype A; assay type: toxicity; conditions: read-out: Selectivity Index

Q: For CCCCCCCCNCC(=O)N(CCCCN)CC(=O)N(CC(N)=O)Cc1ccco1, which MIC90 (Cryptococcus neoformans) is on record?
A: > 800 µg/mL

Q: Which CC50 at 72 h [1] does the source give for CCCCCCCCCCCCCNCC(=O)N(CCCCCCN)CC(=O)N(CC(N)=O)Cc1cccs1 here?
A: 56.2 µg/mL (≈ 99.3 µM)

Q: What about the MIC90 (Cryptococcus neoformans) of the same compound?
A: 3.13 µg/mL (≈ 5.53 µM)

Q: What about the selectivity ratio [2] of the same compound?
A: 18

Q: For CC(C)=CCC/C(C)=C/CC/C(C)=C/CNCC(=O)N(CCCCN)CC(=O)N(CC(N)=O)Cc1ccco1, which CC50 at 72 h [1] is on record?
A: 800 µg/mL (≈ 1470 µM)

Q: What about the MIC90 (Cryptococcus neoformans) of the same compound?
A: 100 µg/mL (≈ 184 µM)

Q: And the selectivity ratio [2]?
A: 8

Q: Which results are given for CCCCCCCCCCCCCNCC(=O)N(C)CC(=O)N(CC(N)=O)Cc1ccco1?
A: CC50 at 72 h [1]: 21.1 µg/mL (≈ 45.4 µM); MIC90 (Cryptococcus neoformans): 12.5 µg/mL (≈ 26.9 µM); selectivity ratio [2]: 2

Q: For CCCCCCCCCCCCCNCC(=O)N(CCCCN)CC(=O)N(C)CC(N)=O, which CC50 at 72 h [1] is on record?
A: 54.3 µg/mL (≈ 119 µM)

Q: What about the MIC90 (Cryptococcus neoformans) of the same compound?
A: 50 µg/mL (≈ 110 µM)

Q: What about the selectivity ratio [2] of the same compound?
A: 1

Q: Which results are given for CCCCCCCCCCCCCNCC(=O)N(CCCCN)CC(=O)N(CC(N)=O)Cc1ccco1?
A: HC10 (Erythrocyte): 56.6 µg/mL; CC50 at 72 h [1]: 56.2 µg/mL (≈ 108 µM); selectivity ratio [3]: 9; MIC90 (Cryptococcus neoformans): 6.3 µg/mL (≈ 12.1 µM); CC50 at 72 h [4]: 48.6 µg/mL (≈ 93.1 µM); hemolysis at 1 h, 100 ug/ml [5]: 30.4%; selectivity ratio [2]: 9; selectivity ratio [6]: 8

Q: Which HC10 (Erythrocyte) does the source give for CCCCCCCCCCCCCNCC(=O)N(CCCCN)CC(=O)N(CC(N)=O)Cc1cccs1 here?
A: 37.2 µg/mL

Q: What about the CC50 at 72 h [1] of the same compound?
A: 79.3 µg/mL (≈ 147 µM)

Q: What about the selectivity ratio [3] of the same compound?
A: 12

Q: And the MIC90 (Cryptococcus neoformans)?
A: 3.13 µg/mL (≈ 5.82 µM)

Q: And the CC50 at 72 h [4]?
A: 65.9 µg/mL (≈ 123 µM)

Q: And the hemolysis at 1 h, 100 ug/ml [5]?
A: 48.6%

Q: What about the selectivity ratio [2] of the same compound?
A: 25

Q: And the selectivity ratio [6]?
A: 21

Q: What does the source list for CCCCCCCCCCCCCNCC(=O)N(CCCCN)CC(=O)N(CC(N)=O)Cc1ccccc1?
A: CC50 at 72 h [1]: 52.2 µg/mL (≈ 98.2 µM); MIC90 (Cryptococcus neoformans): 3.13 µg/mL (≈ 5.89 µM); selectivity ratio [2]: 17

Q: Which MIC90 (Cryptococcus neoformans) does the source give for CC(C)=CCC/C(C)=C/CC/C(C)=C/CNCC(=O)N(CCCCN)CC(=O)N(CCCn1ccnc1)CC(N)=O here?
A: 100 µg/mL (≈ 175 µM)

Q: Which results are given for CCCCCCCCCCCCCCCCNCC(=O)N(CCCCN)CC(=O)N(CC(N)=O)Cc1ccco1?
A: CC50 at 72 h [1]: 40.4 µg/mL (≈ 71.7 µM); MIC90 (Cryptococcus neoformans): 3.13 µg/mL (≈ 5.55 µM); selectivity ratio [2]: 13

Q: For CCCCCCCCCCCCCNCC(=O)N(CCCC[N+](C)(C)C)CC(=O)N(CC(N)=O)Cc1cccs1, which HC10 (Erythrocyte) is on record?
A: 42.6 µg/mL

Q: What about the CC50 at 72 h [1] of the same compound?
A: 91.2 µg/mL

Q: What about the MIC90 (Cryptococcus neoformans) of the same compound?
A: 3.13 µg/mL

Q: What about the CC50 at 72 h [4] of the same compound?
A: 115 µg/mL

Q: And the hemolysis at 1 h, 100 ug/ml [5]?
A: 46%

Q: Which CC50 at 72 h [1] does the source give for CCCCCCCCCCCCCNCC(=O)N(CCCCN)CC(=O)N(CC(N)=O)Cc1ncc[nH]1 here?
A: 147 µg/mL (≈ 282 µM)

Q: What about the MIC90 (Cryptococcus neoformans) of the same compound?
A: 25 µg/mL (≈ 47.9 µM)

Q: What about the selectivity ratio [2] of the same compound?
A: 6

Q: Which CC50 at 72 h [1] does the source give for CNCC(=O)N(CCCCN)CC(=O)N(CC(N)=O)Cc1ccco1 here?
A: > 800 µg/mL

Q: What about the MIC90 (Cryptococcus neoformans) of the same compound?
A: > 400 µg/mL

Q: Which MIC90 (Cryptococcus neoformans) does the source give for CCCCCCCCCCNCC(=O)N(CCCCN)CC(=O)N(CC(N)=O)Cc1ccco1 here?
A: 400 µg/mL (≈ 834 µM)

Q: Which CC50 at 72 h [1] does the source give for CCCCCCCCCCCCCNCC(=O)N(CCCNC(=N)N)CC(=O)N(CC(N)=O)Cc1cccs1 here?
A: 40.8 µg/mL (≈ 72.1 µM)

Q: What about the MIC90 (Cryptococcus neoformans) of the same compound?
A: 12.5 µg/mL (≈ 22.1 µM)

Q: And the selectivity ratio [2]?
A: 3

Q: For CCCCCCCCCCCCCNCC(=O)N(CCCCN)CC(=O)N(CCCn1ccnc1)CC(N)=O, which CC50 at 72 h [1] is on record?
A: 228 µg/mL (≈ 415 µM)

Q: And the MIC90 (Cryptococcus neoformans)?
A: 50 µg/mL (≈ 90.9 µM)

Q: What about the selectivity ratio [2] of the same compound?
A: 5

Q: Which MIC90 (Cryptococcus neoformans) does the source give for CC(C)=CCC/C(C)=C/CC/C(C)=C/CNCC(=O)N(CCCCN)CC(=O)N(CC(N)=O)Cc1cccs1 here?
A: 400 µg/mL (≈ 715 µM)

Q: Which results are given for CCCCCCCCCCCCCNCC(=O)N(CCCCO)CC(=O)N(CC(N)=O)Cc1cccs1?
A: CC50 at 72 h [1]: 31 µg/mL (≈ 57.5 µM); MIC90 (Cryptococcus neoformans): 12.5 µg/mL (≈ 23.2 µM); selectivity ratio [2]: 3

Q: Which MIC90 (Cryptococcus neoformans) does the source give for CC(C)=CCC/C(C)=C/CNCC(=O)N(CCCCN)CC(=O)N(CC(N)=O)Cc1ccco1 here?
A: 400 µg/mL (≈ 841 µM)

Q: Which CC50 at 72 h [1] does the source give for CCCCCCCCCCCCCNCC(=O)N(CCCCN)CC(=O)N(CC(N)=O)Cc1ccncc1 here?
A: 104 µg/mL (≈ 195 µM)

Q: What about the MIC90 (Cryptococcus neoformans) of the same compound?
A: 25 µg/mL (≈ 46.9 µM)

Q: What about the selectivity ratio [2] of the same compound?
A: 4

Q: For CCCCCCCCCCCCCNCC(=O)N(CCCCN)CC(=O)N(CC(N)=O)CC1CCCO1 (centres undefined), which CC50 at 72 h [1] is on record?
A: 170 µg/mL (≈ 324 µM)

Q: And the MIC90 (Cryptococcus neoformans)?
A: 12.5 µg/mL (≈ 23.8 µM)

Q: And the selectivity ratio [2]?
A: 14

Q: For CCCCCCCCCCCCCNCC(=O)N(CCCCN)CC(=O)N(CCc1c[nH]c2ccccc12)CC(N)=O, which CC50 at 72 h [1] is on record?
A: 42.7 µg/mL (≈ 73 µM)

Q: What about the MIC90 (Cryptococcus neoformans) of the same compound?
A: 3.13 µg/mL (≈ 5.35 µM)

Q: What about the selectivity ratio [2] of the same compound?
A: 14

Q: For CC(C)=CCC/C(C)=C/CC/C(C)=C/CNCC(=O)N(CCCCN)CC(=O)N(CCc1c[nH]c2ccccc12)CC(N)=O, which MIC90 (Cryptococcus neoformans) is on record?
A: 100 µg/mL (≈ 165 µM)

Q: With CCCCCCCCCCCCCNCC(=O)N(CCN)CC(=O)N(CC(N)=O)Cc1cccs1 as the compound, how does the CC50 at 72 h [1] read?
A: 40.5 µg/mL (≈ 79.4 µM)

Q: And the MIC90 (Cryptococcus neoformans)?
A: 6.25 µg/mL (≈ 12.3 µM)

Q: What about the selectivity ratio [2] of the same compound?
A: 6

Q: Which results are given for CCCCCCCCCCCCCNCC(=O)N(CCCN)CC(=O)N(CC(N)=O)Cc1cccs1?
A: CC50 at 72 h [1]: 47.3 µg/mL (≈ 90.3 µM); MIC90 (Cryptococcus neoformans): 3.13 µg/mL (≈ 5.98 µM); selectivity ratio [2]: 15
